{"data": "Assay results gathered from unrelated publications", "target": "Bone morphogenetic protein receptor type-2 (BMPR2, Homo sapiens, UniProt Q13873)", "One construct used (Q13873 27-1038)": "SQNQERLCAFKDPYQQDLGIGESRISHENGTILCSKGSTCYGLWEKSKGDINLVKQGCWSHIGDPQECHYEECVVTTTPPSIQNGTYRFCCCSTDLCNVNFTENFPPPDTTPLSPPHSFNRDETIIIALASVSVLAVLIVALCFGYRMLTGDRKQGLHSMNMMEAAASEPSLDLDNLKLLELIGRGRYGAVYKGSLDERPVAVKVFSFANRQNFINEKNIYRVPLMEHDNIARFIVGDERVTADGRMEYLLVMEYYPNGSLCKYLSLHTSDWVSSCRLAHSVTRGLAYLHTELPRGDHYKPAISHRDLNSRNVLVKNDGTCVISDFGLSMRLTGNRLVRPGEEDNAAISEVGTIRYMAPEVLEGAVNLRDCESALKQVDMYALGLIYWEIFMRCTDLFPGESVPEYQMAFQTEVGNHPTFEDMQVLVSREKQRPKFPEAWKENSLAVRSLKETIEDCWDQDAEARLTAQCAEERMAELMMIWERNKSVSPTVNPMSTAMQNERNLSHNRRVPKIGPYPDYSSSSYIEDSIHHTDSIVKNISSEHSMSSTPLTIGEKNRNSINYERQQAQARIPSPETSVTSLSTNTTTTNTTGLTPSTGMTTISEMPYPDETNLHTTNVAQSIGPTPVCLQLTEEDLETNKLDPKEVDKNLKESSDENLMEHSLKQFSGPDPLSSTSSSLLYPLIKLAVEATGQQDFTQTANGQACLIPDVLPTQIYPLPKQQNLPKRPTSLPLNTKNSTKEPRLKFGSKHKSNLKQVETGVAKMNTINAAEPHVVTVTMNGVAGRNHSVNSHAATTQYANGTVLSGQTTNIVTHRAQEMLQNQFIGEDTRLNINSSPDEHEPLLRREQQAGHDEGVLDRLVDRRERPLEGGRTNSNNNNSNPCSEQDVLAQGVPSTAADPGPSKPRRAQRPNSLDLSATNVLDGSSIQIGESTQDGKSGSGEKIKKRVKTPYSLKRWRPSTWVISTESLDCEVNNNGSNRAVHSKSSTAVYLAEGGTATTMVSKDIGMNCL", "note": "Compare with care: the assays were run in different laboratories."}
{"Structure (SMILES)": "CS(=O)(=O)Nc1cccc(-c2csc(NC(=O)CSc3nc4nccnc4c(=O)n3CCc3ccccc3)n2)c1", "effect on": "enzyme activity", "action": "inhibitor", "concentration": "10 µM", "measurement": "inhibition", "result": "3%"}
{"Structure (SMILES)": "O=C(Nc1ccc(Oc2ccc(F)cc2)cc1)N1CCc2ncccc2[C@H]1c1ccc(F)cc1", "effect on": "cell-free assay", "method": "competition with immobilised ligand", "concentration": "1 µM", "measurement": "remaining binding", "result": "96%"}
{"Structure (SMILES)": "CN1CC(Oc2cnc(C#N)cc2-c2ccn3nc(NC(=O)C4CC4)cc3c2)C1", "effect on": "enzyme activity", "action": "inhibitor", "concentration": "1 µM", "measurement": "inhibition", "result": "1%"}
{"Structure (SMILES)": "O=C(Nc1cnn(-c2csc(C(=O)NC3COC3)c2)c1)Nc1ccccc1Cl", "effect on": "enzyme activity", "action": "inhibitor", "concentration": "5 µM", "measurement": "remaining activity", "result": "110%"}
{"Structure (SMILES)": "Cn1c2c(Cl)c(Cl)ccc2c2cn[nH]c(=O)c21", "effect on": "thermal stability", "method": "DSF", "concentration": "10 µM", "measurement": "ΔTm", "result": "2.9 °C"}
{"Structure (SMILES)": "Cn1cncc1C1=CN(c2ncnc3[nH]cnc23)CCS1", "effect on": "enzyme activity", "action": "inhibitor", "method": "radiometric", "concentration": "2 µM", "measurement": "inhibition", "result": "74%"}
{"Structure (SMILES)": "Cc1nccc(COC(=O)N2C[C@@H]3[C@@H](CNC(=O)c4ccc5[nH]nnc5c4)[C@@H]3C2)n1", "effect on": "cell-free assay", "method": "competition with immobilised ligand", "concentration": "1 µM", "measurement": "remaining binding", "result": "81%"}
{"Structure (SMILES)": "Cn1c2c(c3ccc(Cl)c(Cl)c31)C(C#N)C1(CCOCC1)NC2=O (stereo not drawn)", "effect on": "thermal stability", "method": "DSF", "concentration": "10 µM", "measurement": "ΔTm", "result": "0.9 °C"}
{"Structure (SMILES)": "Cc1sc(C(=O)NC2COC2)cc1-n1cc(NC(=O)Nc2c(F)cccc2Cl)cn1", "effect on": "enzyme activity", "action": "inhibitor", "concentration": "10 µM", "measurement": "remaining activity", "result": "84.5%"}
{"Structure (SMILES)": "Nc1ncnc2occ(-c3ccc(NC(=O)Nc4cc(C(F)(F)F)ccc4F)cc3)c12", "effect on": "cell-free assay", "concentration": "20 µM", "measurement": "remaining signal", "result": "60%"}
{"Structure (SMILES)": "O=C(NCCCC1CCCCC1)c1ccc(CNC(=O)c2cnn(-c3ccccc3)c2C(F)(F)F)cc1", "effect on": "cell-free assay", "method": "competition with immobilised ligand", "concentration": "0.1 µM", "measurement": "remaining binding", "result": "100%"}
{"Structure (SMILES)": "N#CC1c2c([nH]c3c(Cl)c(Cl)ccc23)C(=O)NC12CCCCC2 (racemic)", "effect on": "thermal stability", "method": "DSF", "concentration": "10 µM", "measurement": "ΔTm", "result": "0.7 °C"}
